According to article PMC6267698 (Drug Design, Development and Therapy, 2018):

Experiments:
Nrf2 signal pathway = experiment: Western blot of Nrf2 signal pathway proteins in HepG-2 cells; format: cell-based
[1] = test system: P-gp–mediated efflux and CYP3A-mediated metabolism; details: rat, one single dose of Sch B 0.024 mM/kg; cited from earlier work
mice liver [2] = experiment: Histopathological analysis of H&E-stained mice liver sections; format: in vivo
Outline: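 Mice were given test compound (25.0, 50.0, 100 mg/kg) by mouth daily for 21 days in 0.5% sodium carboxymethylcellulose and killed 24 h after the last dose. Liver was fixed in neutral buffered formalin, embedded in paraffin, cut at 5 μm and stained with H&E.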

CYP3A = details: read-out: IC50 value, inhibition of CYP3A activity; rat liver microsomes; cited from earlier work
[3] = test system: CYP450 (CYP1A2/2C9/2D6/2E1/3A4); experiment: Microsomal CYP450 activity detection; format: in vivo, mice; details: Sch B 25.0, 50.0 and 100.0 mg/kg oral, 21 days, dose-dependent
Outline: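 Livers came from mice dosed orally for 21 days (25.0–100 mg/kg). Livers (~2 g) were homogenised at 4°C in phosphate buffer pH 7.4 with 1.0 mM EDTA and 250 mM sucrose, spun at 9,000× g then 100,000× g, and the pellet resuspended with 250 mM glycerol. Microsomes (0.5 mg/mL) were incubated with a probe cocktail: phenacetin 10 μM, tolbutamide 100 μM, dextromethorphan 2.5 μM, chlorzoxazone 20 μM, midazolam 5 μM. Reactions ran 30 min with 1 mM NADPH and were stopped with methanol. Metabolites were measured by LC–MS/MS.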

CYP3A1 mRNA = details: rat primary hepatocytes, Sch B 0.1 µM; cited from earlier work
mice liver [4] = experiment: TUNEL immunofluorescence staining of mice liver; format: in vivo; details: 100 mg/kg Sch B oral, 21 days
Outline: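 After 21 days of daily oral test compound (25.0–100 mg/kg, 0.5% sodium carboxymethylcellulose), paraffin liver sections (10 μm) were treated with 3% H2O2 in methanol for 10 min and blocked with 1% BSA/PBS for 30 min. They were incubated with […] at 4°C overnight, then Alexa Fluor donkey anti-rabbit (1:500) for 1 h at 37°C. Nuclei were stained with DAPI and sections imaged by fluorescence microscopy. n=6.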

Nrf2 pathway = experiment: Western blot of Nrf2 pathway proteins in mice liver tissue; format: in vivo; details: Sch B 25.0–100.0 mg/kg oral, 21 days, Western blotting
Outline: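 Mice were dosed orally once daily for 21 days (25.0, 50.0, 100 mg/kg, in 0.5% sodium carboxymethylcellulose). Frozen liver extracts were assayed for protein by Bradford, and equal protein was run on SDS-PAGE and blotted to PVDF. Membranes were blocked in 5% nonfat milk/TBS, probed with anti-Nrf2, HO-1, NQO1, GST or GR at 4°C overnight, then HRP secondary for 1 h at room temperature. Detection was by ECL on X-ray film.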

[5] = Sch B 5 µM, 48-hour incubation, Western blot

Compound | effect on Sch B-induced activation of Nrf2 and GST expression (Nrf2 signal pathway; ABT 0.5 mM combined with Sch B 5 µM, 48 hours) | HO-1 and GR protein expression (Nrf2 signal pathway; [5]) | expression of GST (Nrf2 signal pathway; [5]) | expression of Nrf2 (Nrf2 signal pathway; [5]) | tacrolimus bioavailability [1] | centrilobular hepatocellular infiltration of lymphocytes (mice liver [2]; 100 mg/kg Sch B oral, 21 days, H&E-stained liver sections) | hepatotoxicity in mice (mice liver [2]; highest dose (100 mg/kg) only, oral, 3 weeks) | IC50 (CYP3A) | CYP450 (CYP1A2/2C9/2D6/2E1/3A4) activities in livers of mice [3] | expression of CYP3A1 mRNA (CYP3A1 mRNA) | positive TUNEL cell in liver (mice liver [4]) | protein expression of NQO-1 and GST in mice liver (Nrf2 pathway) | Nrf2 expression in mice liver (Nrf2 pathway; dose-dependent)
Nn1nnc2ccccc21 [ABT, 1-aminobenzotriazolea, reference compound] | suppressed |  |  |  |  |  |  |  |  |  |  |  | 
COc1cc2c(c(OC)c1OC)-c1c(cc3c(c1OC)OCO3)CC(C)C(C)C2 (stereo not shown) [Sch B, Schisandrin B] |  | no changes | upregulated | upregulated | increase | clearly evident | mild hepatotoxicity | 5.51 µM | considerably increased | significantly increase | very limited | dose-dependent increase | upregulated
